Laboratory results published in ChEMBL document CHEMBL3297654, “Synthesis, antimicrobial and cytotoxic activities, and structure-activity relationships of gypsogenin derivatives against human cancer cells” (Eur J Med Chem, 2014).
Converted amounts (≈) assume the structure as drawn. The source made the active and inactive calls. The calls are words filed in the database; no cut-off is given here.

Legend:
HT-29 [1] = test: Antiproliferative activity against human HT-29 cells after 24 and 72 hrs by MTT assay; assay type: functional, cell-based
Outline: (§1)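 ATCC human cell lines are kept in RPMI, DMEM or McCoy's 5A with 10–15% heat-inactivated FCS at 37 °C and 5% CO2. They are seeded at 1×10^4–1×10^5 cells/mL in 48-well plates and exposed to 0.5, 10, 20 or 40 µM. Viability is read by MTT (590 nm) at 24 and 72 h. Growth is expressed relative to untreated cells and IC50 is fitted, in triplicate.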

Nakaseomyces glabratus = test: Antimicrobial activity against Candida glabrata assessed as zone of inhibition at 30 uL for 24 hrs at 30 degC by disk diffusion test; assay type: functional, organism-based
Outline: (§2)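 Agar well diffusion on Mueller Hinton agar seeded with 0.1 mL broth culture (18–24 h), adjusted to 0.5 McFarland (about 1×10^8 bacteria or 1×10^6 yeast cells/mL). A 6 mm well is filled with 30 µL of compound from a fresh 1000 µg/mL DMSO stock. Plates are held at 30 °C for 24 h and inhibition zone diameter is read in mm.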

Bacillus cereus [2] = test: Antimicrobial activity against Bacillus cereus ATCC 11778 assessed as zone of inhibition at 30 uL for 24 hrs at 30 degC by disk diffusion test; assay type: functional; outline: as §2
[3] = test system: Staphylococcus epidermidis; test: Antimicrobial activity against Staphylococcus epidermidis ATCC 12228 assessed as zone of inhibition at 30 uL for 24 hrs at 37 degC by disk diffusion test; assay type: functional, organism-based
Outline: (§3)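 Compound (30 µL of a fresh 1000 µg/mL DMSO stock) goes into a 6 mm well cut in Mueller Hinton agar inoculated with 0.1 mL broth culture adjusted to 0.5 McFarland (about 1×10^8 cells/mL). Plates are incubated 24 h at 37 °C, then zone of inhibition diameter is measured in mm.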

Candida tropicalis = test: Antimicrobial activity against Candida tropicalis assessed as zone of inhibition at 30 uL for 24 hrs at 30 degC by disk diffusion test; assay type: functional, organism-based; outline: as §2
Pseudomonas aeruginosa = test: Antimicrobial activity against Pseudomonas aeruginosa ATCC 35032 assessed as zone of inhibition at 30 uL for 24 hrs at 37 degC by disk diffusion test; assay type: functional, organism-based; outline: as §3
Escherichia coli = test: Antimicrobial activity against Escherichia coli ATCC 25922 assessed as zone of inhibition at 30 uL for 24 hrs at 37 degC by disk diffusion test; assay type: functional, organism-based; outline: as §3
Candida albicans = test: Antimicrobial activity against Candida albicans ATCC 10231 assessed as zone of inhibition at 30 uL for 24 hrs at 30 degC by disk diffusion test; assay type: functional, organism-based; outline: as §2
Caco-2 [4] = test: Antiproliferative activity against human Caco2 cells after 24 and 72 hrs by MTT assay; assay type: functional, cell-based; outline: as §1
HT-29 [5] = test: Induction of necrosis in human HT-29 cells at 20 uM after 48 hrs by Hoechst 33258/propidium iodide staining based phase contrast microscopic analysis; assay type: functional
Outline: (§4)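 Cells in 48-well plates treated with 0.5, 10, 20 or 40 µM for 24 and 48 h. Values are read at 48 h, 20 µM for test agents and 0.5 µM for controls. Staining is Hoechst 33258/propidium iodide double staining with fluorescence microscopy. Blue nuclei are viable or early-to-mid apoptotic, and pink nuclei are late apoptotic or necrotic. Apoptosis and necrosis are scored from chromatin condensation as % of cells. Cells are grown at 37 °C in 5% CO2 in RPMI, DMEM or McCoy's 5A with 10–15% heat-inactivated FCS.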

HeLa [6] = test: Induction of necrosis in human HeLa cells at 20 uM after 48 hrs by Hoechst 33258/propidium iodide staining based phase contrast microscopic analysis; assay type: functional; outline: as §4
MCF7 [7] = test: Antiproliferative activity against human MCF7 cells after 24 and 72 hrs by MTT assay; assay type: functional, cell-based; outline: as §1
Bacillus thuringiensis [8] = test: Antimicrobial activity against Bacillus thuringiensis assessed as zone of inhibition at 30 uL for 24 hrs at 30 degC by disk diffusion test; assay type: functional; outline: as §2
Salmonella typhimurium = test: Antimicrobial activity against Salmonella typhimurium ATCC 14028 assessed as zone of inhibition at 30 uL for 24 hrs at 37 degC by disk diffusion test; assay type: functional, organism-based; conditions: Salmonella enterica subsp. enterica serovar Typhimurium; outline: as §3
MCF7 [9] = test: Induction of necrosis in human MCF7 cells at 20 uM after 48 hrs by Hoechst 33258/propidium iodide staining based phase contrast microscopic analysis; assay type: functional; outline: as §4
Bacillus cereus [10] = test: Antimicrobial activity against Bacillus cereus ATCC 11778 for 24 hrs by microdillution method; assay type: functional; conditions: ATCC 11778, 24 h
Outline: (§5)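 Broth microdilution. Compound is dissolved in DMSO (2 mg/mL) and diluted in Mueller Hinton broth as two-fold serial dilutions from 256 to 0.125 µg/mL. Bacteria are pre-grown in nutrient broth at 30 °C, and the final inoculum is about 10^6 cfu/mL. Tests are incubated 37 °C for 24 h. MIC is the lowest concentration giving complete inhibition. Streptomycin is the positive control.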

HeLa [11] = test: Antiproliferative activity against human HeLa cells after 24 and 72 hrs by MTT assay; assay type: functional, cell-based; outline: as §1
HL-60 [12] = test: Induction of necrosis in human HL60 cells at 20 uM after 48 hrs by Hoechst 33258/propidium iodide staining based phase contrast microscopic analysis; assay type: functional; outline: as §4
SAOS-2 [13] = test: Induction of necrosis in human Saos2 cells at 20 uM after 48 hrs by Hoechst 33258/propidium iodide staining based […] microscopic analysis; assay type: functional; outline: as §4
HL-60 [14] = test: Antiproliferative activity against human HL60 cells after 24 and 72 hrs by MTT assay; assay type: functional, cell-based; outline: as §1
Klebsiella pneumoniae = test: Antimicrobial activity against Klebsiella pneumoniae ATCC 13882 assessed as zone of inhibition at 30 uL for 24 hrs at 37 degC by disk diffusion test; assay type: functional, organism-based; outline: as §3
Cyberlindnera jadinii = test: Antimicrobial activity against Candida utilis ATCC 9950 assessed as zone of inhibition at 30 uL for 24 hrs at 30 degC by disk diffusion test; assay type: functional, organism-based; outline: as §2
Caco-2 [15] = test: Induction of apoptosis in human Caco2 cells at 20 uM after 48 hrs by Hoechst 33258/propidium iodide staining based phase contrast microscopic analysis; assay type: functional; outline: as §4
Bacillus subtilis [16] = test: Antimicrobial activity against Bacillus subtilis ATCC 6633 assessed as zone of inhibition at 30 uL for 24 hrs at 30 degC by disk diffusion test; assay type: functional; outline: as §2
Enterococcus faecalis = test: Antimicrobial activity against Enterococcus faecalis ATCC 29212 assessed as zone of inhibition at 30 uL for 24 hrs at 37 degC by disk diffusion test; assay type: functional, organism-based; outline: as §3
HT-29 [17] = test: Induction of apoptosis in human HT-29 cells at 20 uM after 48 hrs by Hoechst 33258/propidium iodide staining based phase contrast microscopic analysis; assay type: functional; outline: as §4
MCF7 [18] = test: Induction of apoptosis in human MCF7 cells at 20 uM after 48 hrs by Hoechst 33258/propidium iodide staining based phase contrast microscopic analysis; assay type: functional; outline: as §4
Bacillus subtilis [19] = test: Antimicrobial activity against Bacillus subtilis ATCC 6633 for 24 hrs by microdillution method; assay type: functional; conditions: ATCC 6633, 24 h; outline: as §5
Micrococcus luteus = test: Antimicrobial activity against Micrococcus luteus ATCC 9341 assessed as zone of inhibition at 30 uL for 24 hrs at 30 degC by disk diffusion test; assay type: functional, organism-based; outline: as §2
HeLa [20] = test: Induction of apoptosis in human HeLa cells at 20 uM after 48 hrs by Hoechst 33258/propidium iodide staining based phase contrast microscopic analysis; assay type: functional; outline: as §4
SAOS-2 [21] = test: Induction of apoptosis in human Saos2 cells at 20 uM after 48 hrs by Hoechst 33258/propidium iodide staining based phase contrast microscopic analysis; assay type: functional; outline: as §4
Bacillus thuringiensis [22] = test: Antimicrobial activity against Bacillus thuringiensis for 24 hrs by microdillution method; assay type: functional; outline: as §5
[23] = Antiproliferative activity against human Saos2 cells after 24 and 72 hrs by MTT assay; assay type: functional, cell-based; conditions: SAOS-2; outline: as §1
Proteus vulgaris = test: Antimicrobial activity against Proteus vulgaris ATCC 33420 assessed as zone of inhibition at 30 uL for 24 hrs at 37 degC by disk diffusion test; assay type: functional, organism-based; outline: as §3
Staphylococcus aureus = test: Antimicrobial activity against Staphylococcus aureus ATCC 25923 assessed as zone of inhibition at 30 uL for 24 hrs at 37 degC by disk diffusion test; assay type: functional, organism-based; outline: as §3
Caco-2 [24] = test: Induction of necrosis in human Caco2 cells at 20 uM after 48 hrs by Hoechst 33258/propidium iodide staining based phase contrast microscopic analysis; assay type: functional; outline: as §4
HL-60 [25] = test: Induction of apoptosis in human HL60 cells at 20 uM after 48 hrs by Hoechst 33258/propidium iodide staining based phase contrast microscopic analysis; assay type: functional; outline: as §4
Saccharomyces cerevisiae = test: Antimicrobial activity against Saccharomyces cerevisiae ATCC 9763 assessed as zone of inhibition at 30 uL for 24 hrs at 30 degC by disk diffusion test; assay type: functional, organism-based; outline: as §2

SMILES	IC50 (HT-29 [1])	diameter of the inhibition zone (DIZ) (Nakaseomyces glabratus)	diameter of the inhibition zone (DIZ) (Bacillus cereus [2])	diameter of the inhibition zone (DIZ) [3]	diameter of the inhibition zone (DIZ) (Candida tropicalis)	diameter of the inhibition zone (DIZ) (Pseudomonas aeruginosa)	diameter of the inhibition zone (DIZ) (Escherichia coli)	diameter of the inhibition zone (DIZ) (Candida albicans)	IC50 (Caco-2 [4])	Activity (HT-29 [5])	Activity (HeLa [6])	IC50 (MCF7 [7])	diameter of the inhibition zone (DIZ) (Bacillus thuringiensis [8])	diameter of the inhibition zone (DIZ) (Salmonella typhimurium)	Activity (MCF7 [9])	MIC (Bacillus cereus [10])	IC50 (HeLa [11])	Activity (HL-60 [12])	Activity (SAOS-2 [13])	IC50 (HL-60 [14])	other results
CC(=O)O[C@H]1CC[C@]2(C)[C@H]3CC=C4[C@@H]5CC(C)(C)CC[C@]5(C(=O)O)CC[C@@]4(C)[C@]3(C)CC[C@H]2[C@]1(C)/C=N/NC(N)=S	13.3 µM	inactive	14 mm	inactive	inactive	inactive	inactive	inactive	30.4 µM	26%	65%	7.5 µM	14 mm	inactive	63%	32 mg/L (≈ 54.6 µM)	110 µM	67%	61%	12.8 µM	diameter of the inhibition zone (DIZ) (Klebsiella pneumoniae): inactive; diameter of the inhibition zone (DIZ) (Cyberlindnera jadinii): inactive; Activity (Caco-2 [15]): 3%; diameter of the inhibition zone (DIZ) (Bacillus subtilis [16]): 14 mm; diameter of the inhibition zone (DIZ) (Enterococcus faecalis): inactive; Activity (HT-29 [17]): 3%; Activity (MCF7 [18]): 6%; MIC (Bacillus subtilis [19]): 32 mg/L (≈ 54.6 µM); diameter of the inhibition zone (DIZ) (Micrococcus luteus): inactive; Activity (HeLa [20]): 2%; Activity (SAOS-2 [21]): 2%; MIC (Bacillus thuringiensis [22]): 32 mg/L (≈ 54.6 µM); IC50 [23]: 10.1 µM; diameter of the inhibition zone (DIZ) (Proteus vulgaris): inactive; diameter of the inhibition zone (DIZ) (Staphylococcus aureus): inactive; Activity (Caco-2 [24]): 29%; Activity (HL-60 [25]): 2%; diameter of the inhibition zone (DIZ) (Saccharomyces cerevisiae): inactive
CC(=O)O[C@H]1CC[C@]2(C)[C@H]3CC=C4[C@@H]5CC(C)(C)CC[C@]5(C(=O)O)CC[C@@]4(C)[C@]3(C)CC[C@H]2[C@]1(C)C=O	11.1 µM	inactive	9 mm	inactive	inactive	inactive	inactive	inactive	17.4 µM	20%	33%	20.5 µM	10 mm	inactive	29%	128 mg/L (≈ 250 µM)	35 µM	25%	44%	10.8 µM	diameter of the inhibition zone (DIZ) (Klebsiella pneumoniae): inactive; diameter of the inhibition zone (DIZ) (Cyberlindnera jadinii): inactive; Activity (Caco-2 [15]): 3%; diameter of the inhibition zone (DIZ) (Bacillus subtilis [16]): 11 mm; diameter of the inhibition zone (DIZ) (Enterococcus faecalis): inactive; Activity (HT-29 [17]): 0.8%; Activity (MCF7 [18]): 5%; MIC (Bacillus subtilis [19]): 64 mg/L (≈ 125 µM); diameter of the inhibition zone (DIZ) (Micrococcus luteus): inactive; Activity (HeLa [20]): 4%; Activity (SAOS-2 [21]): 3%; MIC (Bacillus thuringiensis [22]): 128 mg/L (≈ 250 µM); IC50 [23]: 8.24 µM; diameter of the inhibition zone (DIZ) (Proteus vulgaris): inactive; diameter of the inhibition zone (DIZ) (Staphylococcus aureus): inactive; Activity (Caco-2 [24]): 55%; Activity (HL-60 [25]): 8%; diameter of the inhibition zone (DIZ) (Saccharomyces cerevisiae): inactive
